# Tests used:
# [1] = Antiinflammatory activity in […] BV2 cells assessed as inhibition of LPS-induced nitric oxide production at 80 uM by Griess assay; format: functional; conditions: Mus musculus, BV-2
# [2] = Antiinflammatory activity in […] BV2 cells assessed as inhibition of LPS-induced nitric oxide production by Griess assay; format: functional, cell-based; conditions: BV-2
# Outline: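 BV-2 microglial cells were stimulated with lipopolysaccharide, and NO production was measured by the Griess assay. Inhibition is reported as IC50 values in μM.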
# [3] = Cytotoxicity against […] LPS-treated BV2 cells assessed as cell viability up to 80 uM after 24 hrs by MTT assay; format: cell-based; conditions: bv-2, 24 h
IC50 [2] [µM],SMILES,inhibition at 80 µM [1] [%],Activity [3]
,CC(=O)O[C@@H]1[C@H](O)[C@@H](C)[C@](O)(CCc2ccoc2)[C@@]2(C)CCCC(C)(C)[C@H]12,< 50,
,CC(=O)O[C@@H]1[C@H](OC(C)=O)[C@@H](C)[C@](O)(CCc2ccoc2)[C@@]2(C)CCCC(C)(C)[C@H]12,< 50,
,CC(=O)O[C@@H]1[C@H](O)[C@@H](C)[C@]2(CC[C@]3(CO[C@@H](O)C3)O2)[C@@]2(C)CCCC(C)(C)[C@H]12,< 50,
,CC(=O)O[C@@H]1[C@H](O)[C@@H](C)[C@]2(CC[C@]3(CO[C@H](O)C3)O2)[C@@]2(C)CCCC(C)(C)[C@H]12,< 50,
,CC(=O)O[C@@H]1[C@H](O)[C@@H](C)[C@]2(CC[C@@]3(CO[C@H](O)C3)O2)[C@@]2(C)CCCC(C)(C)[C@H]12,< 50,
,CC(=O)O[C@@H]1[C@H](O)[C@@H](C)[C@]2(CC[C@@]3(CO[C@@H](O)C3)O2)[C@@]2(C)CCCC(C)(C)[C@H]12,< 50,
16.2,COC1C=C(CC[C@@]2(O)[C@H](C)[C@@H](O)[C@@H](OC(C)=O)[C@H]3C(C)(C)CCC[C@@]32C)C(=O)O1 (stereo not given in full),,Non-toxic
,CCC(=O)C(OC(C)=O)[C@H]1C(C)(C)CCC[C@]1(C)C(=O)CCc1ccoc1 (stereo not given in full),< 50,
34.9,CCC(=O)C(OC(C)=O)[C@H]1C(C)(C)CCC[C@]1(C)C(=O)CCC1=CCOC1=O (stereo not given in full),,Non-toxic
,CC1(C)CCC[C@@]2(C)C1=CC(=O)[C@](C)(O)[C@]2(O)CCc1ccoc1,< 50,
,CC(=O)O[C@H]1[C@@H](O)[C@H]2C(C)(C)CCC[C@]2(C)[C@@](O)(CCc2ccoc2)[C@@H]1C,< 50,
,C[C@@H]1[C@@H](O)[C@@H](O)[C@H]2C(C)(C)CCC[C@]2(C)[C@@]1(O)CCc1ccoc1,< 50,
14.9,C[C@@H]1C(=O)C=C2C(C)(C)CCC[C@]2(C)[C@@]1(O)CCc1ccoc1,,Non-toxic
,C[C@@H]1[C@@H](O)C(=O)[C@H]2C(C)(C)CCC[C@]2(C)[C@@]1(O)CCc1ccoc1,< 50,
34,CC1=C(CCc2ccoc2)[C@@]2(C)CCCC(C)(C)C2=CC1=O,,Non-toxic

SMILES,IC50 [2] [µM],inhibition at 80 µM [1] [%],Activity [3]
O=c1c(O)c(-c2ccc(O)c(O)c2)oc2cc(O)cc(O)c12 [QUERCETIN],10,,
